Data taken from ChEMBL document CHEMBL3616442, “Unconventional Knoevenagel-type indoles: Synthesis and cell-based studies for the identification of pro-apoptotic agents” (Eur J Med Chem, 2015).
Calls of active or inactive are those of the source. The rule behind the calls is not given here.

How the values were obtained:
Tubulin (Homo sapiens) = Tubulin (Homo sapiens) (UniProt P68371+Q9H4B7+P0DPH7+P68366+Q13509+Q71U36+P04350+Q3ZCM7+P07437+P68363+Q9BQE3+Q6PEY2+Q13885+Q9BVA1+Q9BUF5); assay: Induction of Tubulin depolymerization in human MCF7 cells by immunofluorescence analysis; format: cell-based
Procedure, shortened: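 MCF-7 cells grown and treated on chamber slides, fixed in ice-cold 100% methanol, washed in PBS with 0.1% Triton X-100, blocked 30 min in 5% BSA, then mouse anti-tubulin for 1 h and Alexa 488 secondary for 1 h; DNA counterstained with 0.2 μg/mL propidium iodide for 2 min. Paclitaxel and PBOX-15 served as tubulin controls.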

K562 = assay: Induction of cell cycle arrest in human K562 cells assessed as accumulation at G2/M phase after 24 hrs by propidium iodide staining based flow cytometric analysis; format: functional
Procedure, shortened: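 Propidium iodide/RNase A flow cytometry of ethanol-fixed cells, 10,000 gated events at 488 nm; G2/M fraction measured after 18 h treatment (HL-60, MCF-7) or 24 h (K562); mean ± S.E.M. of three independent experiments.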

## COc1ccc(-c2[nH]c3ccccc3c2/C=C(\C#N)S(=O)(=O)c2ccccc2)cc1
Tubulin (Homo sapiens)
  Activity: Active
K562
  Activity: 42.4%
